Source: PubChem
dFosB act: activators of mouse delta FosB homodimer; P13346; purified delta FosB, TAMRA-CDK5 oligo fluorescence polarization; percent of positive-control signal above neutral wells; activation, % at 25 µM; hit rate 0.99% among 340,000;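 active = mean activation above about 17%, with every replicate also reaching it, limit read from the data, passing the limit was not always enough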
Target sequence (P13346 whole entry, looked up): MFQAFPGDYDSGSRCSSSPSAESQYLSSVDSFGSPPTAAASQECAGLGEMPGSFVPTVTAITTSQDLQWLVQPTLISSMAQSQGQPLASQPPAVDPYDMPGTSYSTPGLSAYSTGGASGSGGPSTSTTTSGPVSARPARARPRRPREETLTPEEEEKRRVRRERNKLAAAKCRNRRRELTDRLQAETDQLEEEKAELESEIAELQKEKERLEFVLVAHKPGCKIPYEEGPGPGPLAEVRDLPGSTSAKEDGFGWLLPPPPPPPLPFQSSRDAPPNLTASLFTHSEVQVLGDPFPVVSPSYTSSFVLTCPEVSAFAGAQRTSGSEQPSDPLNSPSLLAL
CAL PDZ FP-1: blocks peptide binding to human CAL PDZ domain; purified CAL PDZ, TMR-peptide fluorescence polarization, 1 h; inhibition, % at 20 µM; hit rate 0.02% among 330,000; AID 504414;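 active = highest replicate inhibition of at least 40%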
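material = purified tagged CAL PDZ domain construct (CerCALP) | compound dosing = 20 µM, one dose | times = 1 h at RT | measured by = fluorescence polarization from S- and P-plane intensities, G-factor corrected | read-out = inhibition from polarization loss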
SR-BI HDL uptake: mouse SR-BI HDL lipid transfer inhibition; Q61009; ldlA[mSR-BI] CHO cells, DiI-HDL uptake fluorescence, 3 h; inhibition, % at 12.5 µM; hit rate 0.96% among 320,000; AID 488896;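 active = mean replicate inhibition of at least 70% and a set share of replicates each scoring 70 or more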
SR-BI DiI-HDL act: enhances SR-BI lipid uptake from DiI-HDL. hit rate 0.096% among 320,000. activation, % at 12.5 µM. AID 504775. CHO ldlA[mSR-BI] cells, DiI-HDL uptake fluorescence, 3 h; 100 = double the neutral-control signal;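 active = mean replicate activation of at least 60% and every replicate at or above 60%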
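Material – SR-BI-overexpressing, LDLR-lacking CHO cells · Medium – BSA-supplemented, HEPES-buffered Ham's F12, pH 7.4 · Doses – single concentration · Times – compound with DiI-HDL co-incubation, 3 h at 37 °C · Measured by – bottom-read fluorescence, 550/595 nm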
CAL PDZ FP-2: blocks peptide binding to the human CAL PDZ domain; purified CAL PDZ, TMR-peptide fluorescence polarization, 1 h; inhibition, % at 24.9 µM; hit rate 0.92% among 300,000;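 active = mean inhibition of at least 30% with at least half of replicates also reaching 30%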
Each line names hits and unclear results; the compound was inactive in the other large screens. Hits are enriched below; roughly 2.8% of the tested compounds scored in any of these assays.

COc1ccc(-c2cc3c(=O)n(CC(=O)NCc4ccc(C)cc4)ncn3n2)cc1	none
Cc1cc2c3c([nH]c2cc1S(=O)(=O)NCc1ccc(CN2CCCCCC2)o1)CC(C)(C)CC3=O	CAL PDZ FP-2 45.7
CCOc1ccccc1NC(=O)CCn1ccnc1	none
CCN(CC)CCn1c2c(c(SCC(=O)Nc3cc(C)on3)nc1=O)CCCC2	none
COCc1cc(CN(C)C(=O)C2CCC(=O)N(Cc3cccc(OC)c3)C2)[nH]n1 (stereo not drawn)	none
COc1ccc(-c2cc(-c3ccc(Cl)cc3)n[nH]2)c(O)c1	none
CCOC(=O)N1CCC(NC(=O)c2ccc3c(c2)N(C)C(=O)/C(=C/c2cccc(OC)c2)S3)CC1	SR-BI HDL uptake 75
Cc1cccc(Nc2nc(N3CCN(C)CC3)nc(N)c2[N+](=O)[O-])c1	CAL PDZ FP-2 35.5
Nn1c(SCC(=O)Nc2ccc3c(c2)OCCO3)nnc(CCC(=O)O)c1=O	CAL PDZ FP-2 83
CN(CCc1ccccc1)C(=O)CCc1nnc(Cc2ccc3c(c2)OCO3)o1	none
Cc1cc(C)c2nc(N(CCCN(C)C)C(=O)c3ccc4c(c3)OCCO4)sc2c1	dFosB act 31 (no result: CAL PDZ FP-2)
Cc1ccc(Cn2c(SCC(=O)Nc3cc(C)on3)nc3ccccc3c2=O)cc1	dFosB act 65.3
COc1ccc(/C=N/Nc2ccc([N+](=O)[O-])cc2)cc1O	none
O=C(O)CN1C(=O)/C(=C/c2ccc(N3CCCCC3)o2)SC1=S	dFosB act 86 (no result: SR-BI HDL uptake, SR-BI DiI-HDL act)
CC(C)(C)[C@@H]1COC(=O)[C@@H](Cc2ccc(F)cc2)C/C=C\C[C@H](CC(=O)N(CCO)Cc2ccccc2)C(=O)N1	none
O=C1OC(CO)CN1Cc1ccccc1 (stereo not drawn)	CAL PDZ FP-2 58 (no result: CAL PDZ FP-1)
Cc1cc(-c2nnc(SCC(=O)Nc3ccccc3C)n2N)n[nH]1	none
CCN(C(=O)COC(=O)c1c2c(nc3ccccc13)CCC2)c1c(N)n(Cc2ccccc2)c(=O)[nH]c1=O	none (no result: CAL PDZ FP-2)
O=C(Cn1nc(-c2ccccc2)ccc1=O)Nc1ccc(N2CCN(C(=O)c3ccccc3)CC2)cc1	none
Cc1ccc(C)c(NC(=O)/C(C#N)=C/c2cn(CC(=O)NCc3ccco3)c3ccccc23)c1	CAL PDZ FP-2 43.7
Cc1cc(C=C(C#N)C#N)c(C)n1-c1ccccc1	none
CN(C(=O)c1cccc(NC(=O)Cc2cccc(NC(=O)C3CCCN(C(=O)c4ccccc4)C3)c2)c1)C1CC1 (stereo not drawn)	none
COc1ccc(C2(C)NC(=O)N(CC(=O)c3cc(C)n(C4CC4)c3C)C2=O)cc1OC (stereo not drawn)	CAL PDZ FP-2 53.6
Cc1cccc(-c2nnc(SCC(=O)NC3CCCC3)o2)c1	CAL PDZ FP-2 85.8
COc1ccc(/C=N/NC(=O)c2ccc(CN3C(=O)c4cccc5cccc3c45)cc2)cc1O	CAL PDZ FP-2 76.7
CCc1nnc(NC(=O)c2ccc(OCc3c(C)noc3C)c(OC)c2)s1	SR-BI HDL uptake 84
Cn1nc(C(C)(C)C)c([N+](=O)[O-])c1C(=O)N1CCCCCC1	none
Oc1cccc(Nc2nc(NCC3CCCO3)c3ccccc3n2)c1 (stereo not drawn)	dFosB act 59.2
COc1ccc(CN(C)C(=O)CNC(=O)CNC(=O)c2ccc(Cl)cc2Cl)cc1F	CAL PDZ FP-2 active
Cc1noc(C)c1S(=O)(=O)N1CCN(S(=O)(=O)c2ccccc2C#N)CC1	CAL PDZ FP-2 34 (no result: SR-BI HDL uptake, SR-BI DiI-HDL act)
Cn1/c(=N/NC(=O)c2ccccc2Br)sc2ccccc21	none
CCOc1cc(C(=O)Nc2cc(C(=O)OC)ccc2C)ccc1OCC(=O)N1CCOCC1	SR-BI HDL uptake 72.6
O=C(Cn1ncc(N2CCOCC2)c(Cl)c1=O)c1ccc(Cl)cc1	CAL PDZ FP-2 34
CC(C)(C)N(C(=O)Cn1nnc(-c2ccc(F)cc2)n1)C(C(=O)NC1CCCC1)c1ccncc1 (stereo not drawn)	CAL PDZ FP-2 36
Cc1ccc(N2CC(C(=O)Nc3ccc(N(C)C)cc3)CC2=O)cc1C (stereo not drawn)	CAL PDZ FP-2 59.6
COc1ccc(C(=O)NNC2=C(C(=O)C(F)(F)F)CCC2)cc1	SR-BI HDL uptake 94.9 (no result: CAL PDZ FP-2)
NC(=O)C1CCCN(S(=O)(=O)c2ccc3ccccc3c2)C1 (stereo not drawn)	none
CS(=O)(=O)Nc1ccc(C2=NN(C(=O)c3ccco3)C(c3ccco3)C2)cc1 (stereo not drawn)	CAL PDZ FP-2 33
CCCCNC(=S)Nc1ccc2nc(N3CCN(CC)CC3)cc(C)c2c1	none
CC(C)(C)n1ncc2c(=O)n(Cc3ccc(Cl)c(Cl)c3)cnc21	CAL PDZ FP-2 81.5
C=CCN(CC=C)C(=O)CN1C(=O)NC(Cc2c[nH]c3ccccc23)C1=O (stereo not drawn)	none
O=C(CCc1nc2ccccc2c(=O)[nH]1)Nc1cc(C(F)(F)F)ccc1N1CCCC1	none (no result: CAL PDZ FP-2)
Cc1ccc(-c2cc(C(=O)N(C)CC(=O)Nc3ccccc3Br)c3ccccc3n2)o1	none
